The record followed here is ChEMBL document CHEMBL1123866, “Benzimidazole derivatives with atypical antiinflammatory activity” (J Med Chem, 1987).

Test [1] has as its system Rattus norvegicus. As to the kind of experiment: Anti-inflammatory activity (% inhibition of paw swelling)in rat adjuvant arthritis model at 25 mg/kg oral dose. The class given is functional. The procedure, abridged: (§1)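 Rats, ten per group, were dosed orally with a suspension in 1% acacia in distilled water, starting immediately after adjuvant injection and then once daily for 14 days in total. Foot volume of the noninjected hind paw was measured by mercury displacement to the lateral malleolus 24 h after the final dose. Percent inhibition of swelling was calculated against untreated arthritic controls.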

The subject of test [2] is Rattus norvegicus. As to the kind of experiment: Antiinflammatory activity was evaluated for the compound in rat adjuvant arthritis model and the percent of inhibition was determined at 50 mg/kg dose administered orally. The format is functional. The settings on record: route oral. The method, boiled down:
as §1

The test system of test [3] is Rattus norvegicus. As to the kind of experiment: Antiinflammatory activity was evaluated for the compound in rat adjuvant arthritis model and the percent of inhibition was determined at 1 mg/kg dose administered orally. The settings on record: po, read-out: Inhibition.

On to `O=S(=O)(c1nc2cc(Cl)ccc2[nH]1)C(F)(F)C(F)(F)F`, for which the inhibition in vivo at 25 mg/kg in the test with Rattus norvegicus [1] was 0%. Same read-out and setting: the figure for `COC(=O)c1ccc2[nH]c(S(=O)(=O)CC(F)(F)F)nc2c1` is 11%. Still for that read-out and setting: the same measure for `O=S(=O)(CC(F)(F)F)c1nc2cc(Cl)c(Cl)cc2[nH]1`: 24%; for `Cc1ccc2[nH]c(S(=O)(=O)C(F)(F)C(F)(F)F)nc2c1`: 8%; for `O=S(=O)(CC(F)(F)F)c1nc2cc(F)ccc2[nH]1`: 43%. For `O=S(=O)(CC(F)(F)F)c1nc2ccccc2[nH]1`, in the test on Rattus norvegicus [1], the inhibition in vivo at 25 mg/kg amounted to 52%. Regarding `Cc1ccc2[nH]c(S(=O)(=O)CC(F)(F)F)nc2c1`, the inhibition in vivo at 25 mg/kg in the test with Rattus norvegicus [1] was determined as 52%. In addition, the inhibition in vivo at 50 mg/kg with Rattus norvegicus [2] came out at 72%.

Take `CCc1ccc2[nH]c(S(=O)(=O)CC(F)(F)F)nc2c1`: the inhibition in vivo at 25 mg/kg in the test on Rattus norvegicus [1] turned out to be 34%.

Take `O=S(=O)(CC(F)(F)F)c1nc2cc(Cl)ccc2[nH]1`: the inhibition in vivo at 25 mg/kg in the test with Rattus norvegicus [1] is 28%.

In the case of `CCS(=O)(=O)c1nc2cc(C)ccc2[nH]1`, the inhibition in vivo at 25 mg/kg with Rattus norvegicus [1] was found to be 17%.

With `O=S(=O)(c1nc2cc(Cl)ccc2[nH]1)C(F)(F)C(F)(F)C(F)(F)F`, the inhibition in vivo at 25 mg/kg in the test on Rattus norvegicus [1] turned out to be 0%. `Cc1cc2[nH]c(S(=O)(=O)CC(F)(F)F)nc2cc1F`: in the test on Rattus norvegicus [1], the inhibition in vivo at 25 mg/kg turned out to be 44%. The same measure, in the same setting: the figure for `Cc1cc2nc(S(=O)(=O)CC(F)(F)F)[nH]c2cc1C` is 18%. Still for that read-out and setting: the figure for `CCCc1ccc2[nH]c(S(=O)(=O)CC(F)(F)F)nc2c1` is 0%; for `O=S(=O)(CC(F)(F)F)c1nc2cc(C(F)(F)F)ccc2[nH]1` it is 0%; for `CC(C)Cc1ccc(C(C)C(=O)O)cc1` (stereo not drawn) [IBUPROFEN] it is 73%. `COc1ccc2c(c1)c(CC(=O)O)c(C)n2C(=O)c1ccc(Cl)cc1` [INDOMETHACIN]: in the test on Rattus norvegicus [3], the inhibition in vivo at 1 mg/kg is 69%.
